Only some compounds are listed: those with a hit (about 29% of all), similar ones and a draw of the others.
CYP2C9 act: CYP2C9 (human) activation. recombinant CYP2C9, luciferin-H conversion, luminescence; stronger effect = higher value; factor 1 = untreated enzyme, 0 = blocked. activation factor at 5 µM. actives 1.4% (n = 96,000). AID 1024;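 active = activation factor of 2 or more for CYP2C9 at a 5 µM dose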;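 note: 0 = sulfaphenazole-blocked wells and 1 = vehicle-only wells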
Ecoli WT expand: blocks growth of wild type E. coli BW25113; actives 0.15% (n = 98,000); growth inhibition, % at 100 µM; OD600 absorbance; AID 710;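 active = growth inhibition above about 50% at one test dose, limit read from the data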;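 note: growth measured after 20 h incubation at 37 °C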
CYP2C19 act: cytochrome P450 2C19 (human) activation. P33261. activation factor at 5 µM. recombinant CYP2C19, luciferin-H EGE luminescence; stronger effect = higher value; 0 = fully inhibited enzyme, 1 = untreated enzyme. 96,000 tested, under 10 active;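 active = activation factor of at least 2 at 5 µM in the primary screen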;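 note: 0 = wells with 2.5 mM tranylcypromine and 1 = vehicle-only wells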
Target sequence (P33261 whole entry, looked up): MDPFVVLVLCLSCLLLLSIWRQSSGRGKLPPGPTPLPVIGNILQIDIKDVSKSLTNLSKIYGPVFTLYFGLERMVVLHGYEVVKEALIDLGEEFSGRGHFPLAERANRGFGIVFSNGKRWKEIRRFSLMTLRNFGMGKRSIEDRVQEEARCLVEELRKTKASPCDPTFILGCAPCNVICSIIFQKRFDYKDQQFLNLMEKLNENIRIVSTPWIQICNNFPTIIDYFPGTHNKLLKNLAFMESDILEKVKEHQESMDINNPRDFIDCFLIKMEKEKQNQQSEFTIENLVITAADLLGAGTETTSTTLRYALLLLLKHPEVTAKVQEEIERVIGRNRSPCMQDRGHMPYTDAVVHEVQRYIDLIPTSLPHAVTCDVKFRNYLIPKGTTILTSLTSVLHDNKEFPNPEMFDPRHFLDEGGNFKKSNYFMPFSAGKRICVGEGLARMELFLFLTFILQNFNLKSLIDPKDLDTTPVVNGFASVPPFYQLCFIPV
tolC growth inh: E. coli tolC mutant growth inhibition; actives 2.2% (n = 65,000); E. coli BW25113 tolC mutant growth, OD615; growth inhibition, % at 10 µM (by protocol); AID 573;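 active = growth inhibition at or above a cutoff equal to the mean over every tested compound plus 3 SD, cut at about 60% in these data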;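 note: growth measured after 20 h incubation at 37 °C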
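Test system: E. coli BW25113 ΔtolC::kan bacteria | Medium: Kanamycin-containing LB broth (50 µg/mL) | Dosing: One dose of 10 µM final | Times: 20 h incubation with compound, 37 °C | Detection: Optical density read at 615 nm | Read-out basis: Percent growth inhibition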
CYP2C19 inh: human CYP2C19 inhibition. inhibition, % at 5 µM. AID 778. CYP2C19 Supersomes, luciferin-H EGE luminescence, 30 min. actives 21% (n = 96,000);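 active = CYP2C19 inhibition above a set limit at 5 µM in the primary screen, cut at about 50% in these data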;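 note: plate controls were negative control wells for no effect and 2.5 mM tranylcypromine positive control for full effect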
CYP2C9 inhib: blocks human cytochrome P450 2C9; P11712; CYP2C9 Supersomes, luciferin-H conversion, luminescence; inhibition, % at 5 µM; actives 20% (n = 96,000); AID 777;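 active = blocking of liver enzyme CYP2C9 beyond about 50% at 5 µM, limit read from the data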
Numbers without * were called inactive; / = no result shown.

SMILES	CYP2C9 act	Ecoli WT expand	CYP2C19 act	tolC growth inh	CYP2C19 inh	CYP2C9 inhib
N#CCC(CNc1ncc(C(F)(F)F)cc1Cl)OC(=O)c1ccc(Cl)cc1Cl (stereo unspecified)	0.5	-8	0.7	/	30	50*
O=C1CC(c2ccccc2)Cc2nc(N3CCc4ccccc4C3)ncc21 (stereo unspecified)	0.4	-15	0.6	/	35	64*
COc1ccc(C(C)=O)c(OC(=O)c2ccc(OC)c(OC)c2)c1	0.8	-9	0.7	-16	30	19
COc1ccccc1-n1cnnc1SCC(=O)c1cc(C)n(Cc2cccs2)c1C	0.1	-1	0	19	98*	89*
Cc1nc2c(C#N)c(C)[nH]n2c(=O)c1Cc1ccccc1	0.4	-14	1.1	/	-9	63*
Cc1c(NCc2cc(Cl)cc(Cl)c2O)c(=O)n(-c2ccccc2)n1C	0.1	7	0.3	/	73*	85*
Cc1ccc2c(c1)nnn2C1CCN(C(=O)C2CCCCC2)CC1	0.4	-4	0.1	18	91*	61*
O=C(CSc1nnnn1-c1ccccc1Cl)Nc1ccc2c(c1)OCCO2	1.1	0	1	26	-3	-13
O=C(CSc1ncc(-c2ccccc2)[nH]1)Nc1cccc(O)c1	0.8	4	0.4	/	62*	21
O=S(=O)(c1ccc(Oc2ccccc2)cc1)N1CCOCC1	0.4	-1	0.6	-2	42	57*
Cc1cc(C)c(NC(=O)CC(C)(C)C)c(Cl)c1	1	2	1	/	2	3
CC1CCCC/C1=N\NS(=O)(=O)c1ccc(Br)cc1 (stereo unspecified)	0.5	-2	0.7	/	26	51*
CCOC(=O)N1CCC(=C2c3ccc(Cl)cc3CCc3cccnc32)CC1	/	/	/	12	/	/
O=C(Nc1nccs1)c1sc2ccccc2c1Cl	0.5	-10	0.7	/	28	45
CC(C)OC(=O)C(C)Oc1ccc(C(=O)NCCc2ccccc2)cc1 (stereo unspecified)	0.8	8	0.8	/	15	18
COC(=O)C1=C(C)Nc2c(c(=O)n(C)c(=O)n2C)C1c1cccs1 (stereo unspecified)	0.3	6	0.2	-1	83*	73*
Cc1ccc(C)c(OCC(=O)NCCN(C)C)c1	1.1	10	1	/	-2	-5
CCOc1cc(C2C(C(=O)N3CCCCC3)=C(C)NC3=C2C(=O)CC(C)(C)C3)ccc1O (stereo unspecified)	1	8	1	-11	3	2
O=C(CSc1ncn[nH]1)Nc1ccc(Cl)c(Cl)c1	0.7	24	0.4	0	63*	27
COC(=O)c1ccc(C(=O)OC)c(NC(=O)CN(c2ccc3c(c2)OCO3)S(C)(=O)=O)c1	0.2	2	0.1	/	89*	76*
CCOC(=O)N1CCC(N2Cc3cccc(C(=O)NCC4CCN(CC(C)C)C4)c3C2=O)CC1 (stereo unspecified)	0	2	0.1	-13	86*	96*
O=C1CC(N2CCN(S(=O)(=O)c3ccc(Cl)cc3)CC2)C(=O)N1CCc1ccccc1 (stereo unspecified)	/	-6	/	-1	/	/
CCn1c(SCC(=O)NC2CCCc3ccccc32)nnc1-c1cccs1 (stereo unspecified)	0.6	-3	0.8	/	19	43
COC(=O)c1cccc(NC(=O)c2ccc(S(=O)(=O)N3CCN(C)CC3)cc2)c1	0.7	7	0.7	-7	32	27
O=S(=O)(c1ccccc1)N1CCN(Cc2cccc(Cl)c2)CC1	0.4	-1	0.3	34	70*	61*
SMILES	CYP2C9 act	Ecoli WT expand	CYP2C19 act	tolC growth inh	CYP2C19 inh	CYP2C9 inhib
O=C1Nc2ncccc2OC1CCO (stereo unspecified)	1	3	1.1	/	-6	-4
CCC(=O)Nc1cccc(Br)c1	1.1	6	1	-15	-1	-5
CC(C)(C)NC(=O)CSc1nnnn1C(C)(C)C	0.9	5	0.8	-29	21	8
COc1cc(Cl)ccc1NC(=O)COc1ccccc1C(=O)N1CCN(c2ccc(O)cc2)CC1	0.2	-7	0.2	11	79*	82*
COc1ccc(CN(Cc2cc3cc4c(cc3[nH]c2=O)OCO4)C(=O)NC2CCCCC2)cc1	0.1	-14	1	72*	-3	90*
O=[N+]([O-])c1ccc(NCCNS(=O)(=O)c2ccccc2)c(C(F)(F)F)c1	0.3	0	0.1	/	88*	75*
COC(=O)c1c(NC(=O)Cc2cccs2)sc(C)c1C	0.6	27	0.4	27	62*	36
CCOC(=O)C1CCCN(C(=O)CCc2ccccc2)C1 (stereo unspecified)	0.8	-14	0.6	0	36	18
CC1(C)OC(=O)C(=NNc2ccc(Cl)cc2)C(=O)O1	0.8	-4	0.9	/	7	18
Cn1c(=O)c2c(nc(CN3CCC(C(N)=O)CC3)n2Cc2c(Cl)cccc2Cl)n(C)c1=O	0.3	3	0.8	-10	19	68*
CC(OC(=O)c1cc2sccc2n1C)C(=O)NCc1ccc(F)cc1 (stereo unspecified)	0.3	2	0.2	/	78*	74*
CCCc1nc(N2CCOCC2)c(C#N)c2c1CCCC2	0.3	9	0.2	10	82*	72*
O=S(=O)(c1ccc(-c2nc3ccccc3s2)cc1)N1CCCC1	0.2	-17	0.9	/	13	77*
Cc1cccc(N2CCN(C(=O)C(NS(=O)(=O)c3cccs3)c3ccccc3)CC2)c1C (stereo unspecified)	1	-8	0.8	/	22	2
O=C(NC(=S)Nc1cccc(Cl)c1N1CCCC1)c1ccc(-c2cccc([N+](=O)[O-])c2)o1	1	-12	1	/	-1	2
Cc1nnc(N(CCC#N)CCC#N)s1	0.9	-1	0.9	-12	5	10
COC(=O)C1=C(C)N(Cc2ccco2)C(=O)C1	1	-2	0.7	-30	27	-3
O=c1c2cc(Cl)ccc2nc2ccc(N3CCCC3)nn12	/	/	/	6	/	/
O=c1cc(N2CCCCC2)c(-c2ccccc2)nn1Cc1c(Cl)cccc1Cl	0.6	-14	0.7	/	27	45
Cn1c(=O)c(=O)n(C)c2cc(S(=O)(=O)N3CCCCC3)ccc21	1.2	7	1.2	-11	-21	-18
CCC(=NCc1ccccc1)c1c(C(F)(F)F)[nH]n(-c2nc3ccccc3s2)c1=O	0.1	-7	0.3	/	68*	94*
COc1ccc(C2CC(c3ccccc3)Nc3nc(NC(=O)c4cccs4)nn32)cc1 (stereo unspecified)	0.8	1	1	49	-4	25
Cc1ccc(S(=O)(=O)NCCCN2CCOCC2)c(C)c1	1.6	4	0.4	-16	64*	-56
Cc1nc(-c2cccnc2)sc1C(N)=O	1	8	0.8	/	16	-3
COc1cccc(-c2cc(C(=O)Nc3nc4ccccc4s3)c3ccccc3n2)c1	0.5	-13	0.8	/	22	51*
CCOC(=O)c1ccc(NC2c3ncccc3C(=O)N2Cc2ccc(F)cc2)cc1 (stereo unspecified)	0.3	8	0.6	27	41	70*
NC(=O)CSc1nc2scc(-c3ccco3)c2c(=O)n1-c1ccccc1	0.6	-3	0.9	3	14	38

Assay outcomes deposited in PubChem by several laboratories.
